Source: PubChem BioAssay
UBC13 polyUb: inhibitors of human UBC13 polyubiquitin chain formation; AID 485273; 330,000 compounds, 0.47% hits; P61088; TR-FRET; inhibition, % at 20 µM; in the data active = inhibition above about 45%, passing the limit was not always enough
Target sequence (P61088 whole entry, looked up): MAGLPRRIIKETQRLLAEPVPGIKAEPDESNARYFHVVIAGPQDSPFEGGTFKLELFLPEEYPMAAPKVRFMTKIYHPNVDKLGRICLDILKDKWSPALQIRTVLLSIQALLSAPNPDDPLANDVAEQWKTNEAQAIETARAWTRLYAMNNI
Apaf1 inhib: blocks human Apaf-1 apoptosome activity; 330,000 compounds, 0.71% hits; AID 489030; inhibition, % at 20 µM; reconstituted apoptosome caspase-3 activity, DEVD-Rh110 fluorescence; O14727; active = inhibition of at least 40% at 20 µM;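 also: plate controls were DMSO wells for no effect and DEVD-CHO caspase inhibitor wells for full effect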
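Assay system: Apoptosome proteins | Medium: pH 7.5 Hepes buffer with CHAPS, BSA, DTT | Also added: Cytochrome c and DEVD-Rh110 substrate | Times: 30 min plus 50 min, RT | Detection: Rhodamine 110 fluorescence at Ex 480/Em 540 nm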
MPTP block: permeability transition pore inhibition; isolated mouse mitochondria, Ca2+ swelling absorbance, 30 min; inhibition, % at 10 µM; 360,000 compounds, 1.4% hits; AID 602449;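 active = inhibition of 50% or more, scaled per plate between neutral and stimulator controls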;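 also: 0% = DMSO wells given calcium and 100% = 1 mM EGTA wells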
Exocytosis inh: lytic granule exocytosis inhibition. inhibition, % at 10 µM. TALL-104 LAMP-1 surface exposure, flow cytometry; cells stimulated with thapsigargin and PMA. 360,000 compounds, 0.66% hits;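 active = inhibition above about 55%, limit read from the data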
iPSC survival up: hiPSC single-cell survival enhancement. ATPlite luminescence; 100% = ROCK inhibitor wells, 0% = DMSO. 360,000 compounds, 0.044% hits. AID 602274. survival enhancement, % at 20 µM; in the data active = survival enhancement above about 18%;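 also: cells exposed to compounds for 16 hours before the ATP read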
MIN6 prolif-1: MIN6 beta-cell proliferation induction. MIN6 cells proliferation, ATPlite luminescence, 48 h; cells starved in 0.2% serum; 100% = growth in 10% serum. proliferation, % at 10 µM. 330,000 compounds, 0.29% hits. AID 2380;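 active = compounds whose signal lies at least 3.5 SD above the mean of all wells on their plate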;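 also: 0% = DMSO-treated cells in low-serum medium and 100% = 10% serum control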
MIN6 prolif-2: confirmation of inducers of beta-cell replication in MIN6 cells; MIN6 beta-cell proliferation, ATPlite luminescence, 48 h; cells kept in 0.2% serum; scaled between 0.2% and 10% serum; proliferation increase, % at 50 µM; shares compounds with MIN6 prolif-1; 920 tested, under 10 active;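 active = proliferation increase above 40% at any of the four tested concentrations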
* hit, by the source's call; . = no result shown; ! = repeats disagree. Only some compounds are listed: those with a hit (about 3% of all), similar ones and a draw of the others.

SMILES	UBC13 polyUb	Apaf1 inhib	MPTP block	Exocytosis inh	iPSC survival up	MIN6 prolif-1	MIN6 prolif-2
COc1cc2c(c(O)c1OC)C1Cc3ccc(OC)c(OC)c3CN1CC2 (configuration not stated)	.	.	-0.9	-6.5	3.2	.	.
CCC(=O)N1CCc2cc(OC)c(OC)cc2C1COc1ccc(F)cc1 (configuration not stated)	3.1	6.5	0.3	-2.0	0.2	9.3*	-0.9
COc1ccc(Cl)cc1C(=O)Nc1ccc(NC(=O)c2ccco2)cc1	4.1	8.7	1.3	-4.3	-0.3	2.5	.
COc1cccc(C(=O)Nc2ccc3c(c2)C(=O)NC3=O)c1	-6.1	8.2	-1.2	-3.0	-0.3	9.1*	0.1
O=C(CNC(=O)C1CC(=O)N(c2cccc3ccccc23)C1)Nc1ccccc1Br (configuration not stated)	-1.4	11.0	0.0	-2.0	-0.3	-2.3	.
Cc1ccc(NC(=O)c2ccc3c(=O)n4c(nc3c2)CCC4)cc1S(=O)(=O)N(C)C	-5.7	1.9	-1.2	-3.3	-0.5	3.1	.
c1ccc2c(N3CCCCC3)nc(N3CCCCC3)nc2c1	8.8	7.0	3.6	1.1	-2.3	2.1	.
COc1ccc(/C=C/C(=O)NCCCNC(=O)/C=C/c2ccc(OC)c(OC)c2)cc1OC	2.7	-15.6	4.1	-3.2	1.6	-2.7	.
S=C(NCCN1CCOCC1)N/N=C/c1cccs1	-5.5	1.2	-1.1	4.0	-0.2	10.4*	-6.4
CC(=O)c1c(C)nc2cc(Cl)ccc2c1N	6.9	-2.5	-2.8	3.5	3.4	5.5*	5.9
C=CCn1cc([N+](=O)[O-])nc1C	2.8	-3.4	-0.4	-1.7	2.7	7.8*	-2.6
CC1(NC(=O)c2cc(Cl)nc3ccccc23)CCS(=O)(=O)C1 (configuration not stated)	10.7	-13.1	0.2	4.0	0.2	4.6	.
CC1CCN(C(=O)CCc2ccc(S(=O)(=O)NC(C)(C)C)cc2)CC1	6.8	-18.2	1.6	3.1	-2.7	7.5*	-2.0
Cc1noc(C)c1COc1ccccc1C(=O)Nc1cccc(S(=O)(=O)N(C)C)c1	-0.7	-6.2	-2.4	12.4	-0.1	13.9*	-2.5
CCN(CC)CC(=O)N1c2ccccc2CCc2ccc(NC(=O)c3cc(OC)c(OC)c(OC)c3)cc21	13.3	4.0	1.8	11.6	-0.3	-2.1	.
S=c1[nH]nc(C2CCCCC2)n1/N=C/c1cccc(Br)c1	-1.4	11.2	-0.8	-5.7	-0.5	2.5	.
CC(=O)Nc1cc(C(=O)N(C)Cc2ccccc2)ccc1S(=O)(=O)c1ccc(C)cc1	0.8	-1.3	2.4	2.5	-0.1	13.3*	-2.7
COc1ccc(N2C(=NC(=O)C3CC3)SC3CS(=O)(=O)CC32)cc1Cl (configuration not stated)	9.0	-1.4	-1.5	-0.4	0.0	11.4*	-0.5
CCOC(=O)c1c(NC(=O)CCS(=O)(=O)c2ccccc2)sc2c1CC(C)(C)NC2(C)C	-6.1	0.7	0.9	-1.8	-0.3	-7.5	.
CCOC(=O)C1=C(COC(=O)/C=C/c2ccccc2F)NC(=O)NC1C (configuration not stated)	2.8	9.3	-1.5	-0.5	-0.3	12.4*	-2.0
Cc1ccc(CNC(=O)C2CCCN(C(=O)Nc3ccc(F)cc3)C2)cc1 (configuration not stated)	-1.8	0.9	2.0	-16.1	-0.3	10.5*	-0.1
O=C1CN(S(=O)(=O)c2ccccc2)c2ccccc2N1	15.7	-15.1	-0.8	-1.5	-0.5	13.2*	-1.3
NC(=O)SCC(=O)Nc1ccc(Cl)c(Cl)c1	30.5	-12.2	-0.5	3.3	3.9	-3.8	.
CCOc1ccccc1NC(=O)c1ccc2c(O)c(S(=O)(=O)c3ccccc3)c(=O)[nH]c2c1	.	.	0.3	-7.1	0.5	.	.
O=C(Nc1cccc2cccnc12)c1ccc(Cl)cc1	-4.5	17.5	0.1	-1.0	-0.7	5.9*	-5.1
SMILES	UBC13 polyUb	Apaf1 inhib	MPTP block	Exocytosis inh	iPSC survival up	MIN6 prolif-1	MIN6 prolif-2
Cc1nc2cc(NC(=O)NCc3ccc4c(c3)OCO4)ccc2o1	0.9	-16.9	-0.7	-2.0	-2.0	-2.5	.
O=C(CSc1nc2ccccc2c(=O)n1CCCO)Nc1ccc2c(c1)OCCO2	22.5	11.0	-0.7	2.4	0.2	-4.2	.
Nc1nc(CSc2nc3ccccc3s2)nc(N2CCCCC2)n1	-1.3	11.4	0.2	4.3	1.8	9.0*	1.8
Cc1ccc(Nc2nc3c(c(=O)[nH]2)CCCC3)cc1	10.6	-6.5	0.4	2.0	-0.1	5.8*	-3.1
Cc1ccc(-n2c(SCC(=O)N3CCCCC3)nc(O)c(Cc3ccccc3)c2=O)cc1	-4.2	6.5	-1.5	-1.2	0.3	-1.6	.
O=C(O)CCCCCn1c(SCC(=O)Nc2ccc(F)cc2)nc2ccsc2c1=O	37.2	11.6	-0.2	-2.0	-0.3	0.6	.
O=C(Nc1cccc(F)c1)C1CCCCC1	-3.6	-9.7	-0.7	10.1	-3.6	4.1	.
COc1ncnc(-c2ccccc2)c1-c1ccccc1	6.1	-8.7	4.7	-2.7	-0.6	7.8*	0.7
CCN1C(=O)/C(=C2/SC(C)=C(C)N2CC)SC1=S	2.0	7.4	4.2	2.7	-2.0	7.5*	1.1
COc1ccc(S(=O)(=O)N2CCC3(CC2)OCCN3S(=O)(=O)c2cccs2)cc1	-1.5	11.3	0.4	-1.2	-0.3	13.0*	-2.4
COC(=O)CN1C(=O)COc2ccc(S(=O)(=O)N3CCCCCC3)cc21	-4.1	0.8	1.6	-7.9	-0.1	0.2	.
CC(=O)N1CCN(CC(O)Cn2c3ccccc3c3ccccc32)CC1 (configuration not stated)	2.3	-1.5	-0.2	0.6	1.3	6.6*	-5.8
COc1ccccc1OCc1ccc(C(=O)NCc2cccnc2)o1	-0.2	-2.2	-0.8	-4.1	4.7	-1.3	.
CC(C)c1ccccc1-n1c(SCC(=O)N2CCc3ccccc3C2)nc2ccccc2c1=O	-16.8	36.1	4.6	13.5	0.2	-6.0	.
CC(CC(=O)Nc1ccc(C(N)=O)cc1)c1ccccc1 (configuration not stated)	4.4	-9.4	-0.1	6.3	1.3	-2.1	.
CCN(CC)C(=O)Oc1cc(COC)nc(-c2ccccc2)n1	-2.2	-0.7	2.1	-7.3	-0.6	5.3*	1.2
O=C(Nc1ccc(Br)cc1)C1CC(O)CN1C(=O)OCc1ccccc1 (configuration not stated)	1.8	9.9	-2.9	-13.0	-0.6	10.8*	-4.9
CCOC(=O)C(CC)Sc1ccc2nnc(-c3cccnc3)n2n1 (configuration not stated)	15.2	-6.8	1.3	5.2	0.7	-1.9	.
COc1ccccc1C(=O)Nc1sc(C(=O)N2CCCC2)c(C)c1C#N	12.7	10.0	-0.9	-1.2	0.2	8.8*	9.6
